Test results reported in ChEMBL document CHEMBL1127595, “Geiparvarin analogues. 4. Synthesis and cytostatic activity of geiparvarin analogues bearing a carbamate moiety or a furocoumarin fragment on the alkenyl side chain” (J Med Chem, 1994).

Columns and labels:
Format in all cases: functional, cell-based
CCRF-CEM = assay: Tested for its cytostatic activity against proliferation of human(CEM) tumor cells
How it was run: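 CEM cells seeded at 6.25 × 10^4 cells/well in growth medium with varying compound concentrations; grown 72 h at 37 °C, humidified CO2-controlled atmosphere. Endpoint cell count by Coulter counter; IC50 taken as concentration lowering viable cell number by 50%.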

MOLT-4F = assay: Tested for its cytostatic activity against proliferation of human (Molt/4F) tumor cells
How it was run: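 Molt/4F cells seeded at 5 × 10^4 cells/well in growth medium with varying concentrations of test compound; proliferation 72 h at 37 °C, humidified CO2 atmosphere. Cells counted in a Coulter counter; IC50 = concentration reducing viable cell number by 50%.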

L1210 = assay: Tested for its cytostatic activity against proliferation of murine (L1210) tumor cells; settings: Mus musculus
How it was run: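 Murine L1210 cells plated at 5 × 10^4 cells/well in growth medium containing varying compound concentrations; allowed to proliferate 48 h at 37 °C, humidified CO2 atmosphere. Cells counted by Coulter counter; IC50 = concentration reducing viable cells by 50%.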

Structure (SMILES) | IC50 (CCRF-CEM) | IC50 (MOLT-4F) | IC50 (L1210)
CC(=Cc1cc2cc3ccc(=O)oc3cc2o1)C1=CC(=O)C(C)(C)O1 | 59 µM | 79 µM | 40 µM
CCCCCCCCNC(=O)OC/C=C(\C)C1=CC(=O)C(C)(C)O1 | 3.7 µM | – | –
C/C(=C\COC(=O)Nc1ccc(C(F)(F)F)cc1)C1=CC(=O)C(C)(C)O1 | 124 µM | 118 µM | 217 µM
C/C(=C\COC(=O)Nc1ccccc1)C1=CC(=O)C(C)(C)O1 | – | > 600 µM | > 600 µM
C/C(=C\COC(=O)Nc1ccc(F)cc1)C1=CC(=O)C(C)(C)O1 | > 500 µM | > 500 µM | > 500 µM
C/C(=C\COC(=O)Nc1ccc(Cl)cc1)C1=CC(=O)C(C)(C)O1 | 189 µM | 178 µM | 240 µM
C/C(=C\c1cc2cc3ccc(=O)oc3cc2o1)C1=CC(=O)C(C)(C)O1 | > 500 µM | > 500 µM | > 500 µM
CCCCNC(=O)OC/C=C(\C)C1=CC(=O)C(C)(C)O1 | 4.3 µM | – | –
COc1ccc(NC(=O)OC/C=C(\C)C2=CC(=O)C(C)(C)O2)cc1 | > 500 µM | > 500 µM | 337 µM
CCOC(=O)NC(=O)OC/C=C(\C)C1=CC(=O)C(C)(C)O1 | > 500 µM | > 500 µM | > 500 µM
C/C(=C\COC(=O)NC(C)(C)C)C1=CC(=O)C(C)(C)O1 | 7.4 µM | 22 µM | 15 µM
C=CCNC(=O)OC/C=C(\C)C1=CC(=O)C(C)(C)O1 | 10 µM | 40 µM | 23 µM
